Key:
[1] = test system: CCRF-CEM; assay: Cytotoxicity against human CCRF-CEM cells after 72 hrs by MTT assay; assay type: functional; conditions: for CC50: read-out: LC50 (the source's name)
Outline: (§1)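 MTT read-out after 72 h exposure at 37 °C in humidified 5% CO2, with five concentrations between 0.01 and 100. GI50 is 50% growth reduction versus untreated controls, TGI is complete growth inhibition, and LC50 is the concentration killing 50% of cells. Minimum three independent experiments.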

[2] = test system: MCF7; assay: Cytotoxicity against human MCF7 cells after 72 hrs by MTT assay; assay type: functional; conditions: MCF7, 72 h; outline: as §1
[3] = Cytotoxicity against human HTB-54 cells after 72 hrs by MTT assay; assay type: functional; conditions: HTB-54, 72 h; for CC50: read-out: LC50 (the source's name); outline: as §1
[4] = Cytotoxicity against human 184B5 cells after 72 hrs by MTT assay; assay type: cell-based; conditions: for GI50 at 72 h: 184B5 cells; for LC50 / TGI: 184b5, 72 h; outline: as §1
[5] = Cytotoxicity against human BEAS2B cells after 72 hrs by MTT assay; assay type: cell-based, BEAS-2B; conditions: for GI50 at 72 h: BEAS2B cells; for LC50 / TGI: beas-2b, 72 h; outline: as §1
[6] = test system: HT-29; assay: Cytotoxicity against human HT-29 cells after 72 hrs by MTT assay; assay type: functional; conditions: HT-29, 72 h; for CC50: read-out: LC50 (the source's name); outline: as §1

SMILES | GI50 [1] [µM] | TGI [1] [µM] | CC50 [1] [µM] | GI50 [2] [µM] | LC50 [2] [µM] | TGI [2] [µM] | GI50 [3] [µM] | TGI [3] [µM] | CC50 [3] [µM] | GI50 at 72 h [4] [µM] | LC50 [4] [µM] | TGI [4] [µM] | GI50 at 72 h [5] [µM] | LC50 [5] [µM] | TGI [5] [µM] | GI50 [6] [µM] | TGI [6] [µM] | CC50 [6] [µM]
Nc1nc([SeH])nc2ncccc12 | 30.9 | 61.5 | 92.1 | 37.3 | > 100 | > 100 | 44.3 | 96.6 | > 100 | 5.2 | 74.98 | 31.05 | 5.89 | > 100 | 87.73 | 36.3 | 89.6 | > 100
CSc1ccc(CNc2nc([Se]C)nc3ccccc23)cc1 | 48.7 | 86.9 | > 100 | 54.1 | > 100 | > 100 | 37.9 | 72.4 | > 100 | 37.1 | > 100 | > 100 | 35.9 | > 100 | 78.54 | 72.7 | > 100 | > 100
CSc1nc(NCc2ccccc2)c2ccccc2n1 | 87.9 | > 100 | > 100 | 41.5 | > 100 | 82.8 | 37.9 | 82.3 | > 100 | 28.9 | > 100 | > 100 | 38.9 | > 100 | 88.24 | 36.5 | > 100 | > 100
CCCCC[Se]c1nc([Se]CCCCC)c2cccnc2n1 | > 100 | > 100 | > 100 | 40.8 | 94.6 | 67.7 | 15.2 | 60.5 | > 100 | 52.8 | > 100 | > 100 | > 100 | > 100 | > 100 | > 100 | > 100 | > 100
COc1ccc(CNc2nc(SC)nc3ccccc23)cc1 | 93.7 | > 100 | > 100 | 30.9 | > 100 | 85.1 | 93.7 | > 100 | > 100 | 85.6 | > 100 | > 100 | 21.7 | > 100 | 96.24 | 70.2 | > 100 | > 100
CSc1nc(NCCCc2ccccc2)c2ccccc2n1 | 39.5 | 87.8 | > 100 | 77.2 | > 100 | > 100 | 50.6 | > 100 | > 100 | 6.77 | > 100 | > 100 | 73.4 | > 100 | > 100 | 19.6 | 89.5 | > 100
CCCCC[Se]c1nc(N)c2cccnc2n1 | 12.9 | 42.8 | 72.6 | 22.7 | 85 | 53.8 | 8.78 | 51 | 98.5 | 10.3 | 70.14 | 40.23 | 16.3 | 73.48 | 44.89 | 5.91 | 20 | 62.1
CCCCCSc1nc(NCc2ccc([Se]C)cc2)c2ccccc2n1 | > 100 | > 100 | > 100 | 13 | > 100 | 75.2 | 19.8 | 50 | 80.2 | 73 | > 100 | > 100 | 31.2 | > 100 | > 100 | 14.4 | > 100 | > 100
CSc1nc(NCc2ccccc2)c2cccnc2n1 | 56.3 | 98.5 | > 100 | 39.4 | > 100 | > 100 | 5.08 | 51.6 | > 100 | 49 | > 100 | > 100 | 25.9 | 97.51 | 61.7 | 87.1 | > 100 | > 100
COc1ccc(CNc2nc([SeH])nc3ccccc23)cc1 | > 100 | > 100 | > 100 | 42.7 | > 100 | 94 | 7.11 | 60.9 | > 100 | 71.2 | > 100 | > 100 | 37.4 | > 100 | > 100 | 71.6 | > 100 | > 100
COc1cc([C@@H]2c3cc4c(cc3[C@@H](O[C@@H]3O[C@@H]5CO[C@@H](C)O[C@H]5[C@H](O)[C@H]3O)[C@H]3COC(=O)[C@H]23)OCO4)cc(OC)c1O [ETOPOSIDE] | 12.6 | 50.1 | > 100 |  |  | > 100 |  |  |  |  |  |  |  |  |  |  | > 100 | > 100
COc1ccc(CNc2nc([Se]C)nc3ccccc23)cc1 | > 100 | > 100 | > 100 | 42.2 | > 100 | 98.6 | 33 | > 100 | > 100 | 75.6 | > 100 | > 100 | > 100 | > 100 | > 100 | 73.6 | > 100 | > 100
CSc1ccc(CNc2nc(SC)nc3ccccc23)cc1 | > 100 | > 100 | > 100 | 47.3 | > 100 | > 100 | 7.22 | 44.5 | 89.1 | 22 | > 100 | > 100 | 22.7 | 95.93 | 59.11 | 34.7 | > 100 | > 100
Sc1nc(NCc2ccccc2)c2ccccc2n1 | 82.4 | > 100 | > 100 | 27.2 | > 100 | > 100 | 15.2 | > 100 | > 100 | 49.6 | > 100 | > 100 | 66.3 | > 100 | > 100 | 10.1 | 63.5 | > 100
[SeH]c1nc([SeH])c2cccnc2n1 |  |  |  | 9.83 | 82.7 | 46.1 | 4.03 | 7.93 | 68.4 | 0.71 | 67.5 | 8.26 |  |  |  |  |  | 
CSc1nc(NCCCCCO)c2ccccc2n1 | > 100 | > 100 | > 100 | 62 | > 100 | > 100 | 31.4 | 71.4 | > 100 | 49.9 | > 100 | > 100 | 39.3 | > 100 | 99.35 | > 100 | > 100 | > 100
C[Se]c1nc(N)c2ccccc2n1 | 65.1 | > 100 | > 100 | 46.5 | > 100 | > 100 | 18 | 88.7 | > 100 | 24.4 | 93.68 | 59.04 | 23.6 | 85.52 | 54.56 | 27.6 | 74.8 | > 100
CCCCC[Se]c1nc(NCc2ccc(SC)cc2)c2ccccc2n1 | 35 | 83.9 | > 100 | 34.7 | 95.3 | 65 | 40.4 | 81.3 | > 100 | 57.4 | > 100 | > 100 | 34.7 | > 100 | 88.21 | 83.6 | > 100 | > 100
[Se]=C=NCc1ccccc1 [BENZYLISOSELENOCYANATE] | 28.7 | 57.7 | 86.7 | 27.9 | 95.5 | 61.7 | 5.98 | 33.4 | 66.1 | 15.5 | 74.86 | 45.15 | 4.1 | 69.59 | 32.75 | 21 | 44.5 | 68.1

From ChEMBL document CHEMBL1926588, “Sulfur and selenium derivatives of quinazoline and pyrido[2,3-d]pyrimidine: synthesis and study of their potential cytotoxic activity in vitro” (Eur J Med Chem, 2012)
